Test results as given in ChEMBL document CHEMBL3351385, “Synthesis and preliminary mechanistic evaluation of 5-(p-tolyl)-1-(quinolin-2-yl)pyrazole-3-carboxylic acid amides with potent antiproliferative activity on human cancer cell lines” (Eur J Med Chem, 2014).
The source made the active and inactive calls. No cut-off for these calls is given here.

How the values were obtained:
[1] = biological target: Calcium/calmodulin-dependent protein kinase kinase 2 (Homo sapiens) (UniProt Q96RR4); test: Inhibition of CAMKKB (unknown origin) assessed as remaining enzyme activity at 10 uM by radioactive [33P]-ATP filter binding assay
Procedure, shortened: (§1)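 A single 10 µM concentration was tested across a 140-kinase panel. Activity was measured by a radioactive 33P-ATP filter-binding assay run at the International Center for Kinase Profiling, University of Dundee.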

[2] = biological target: Glycogen synthase kinase-3 beta (Homo sapiens) (UniProt P49841); test: Inhibition of GSK3beta (unknown origin) assessed as remaining enzyme activity at 10 uM by radioactive [33P]-ATP filter binding assay
[3] = biological target: Tyrosine-protein kinase JAK2 (Homo sapiens) (UniProt O60674); test: Inhibition of JAK2 (unknown origin) assessed as remaining enzyme activity at 10 uM by radioactive [33P]-ATP filter binding assay
[4] = biological target: Dual specificity mitogen-activated protein kinase kinase 1 (Homo sapiens) (UniProt Q02750); test: Inhibition of MKK1 (unknown origin) assessed as remaining enzyme activity at 10 uM by radioactive [33P]-ATP filter binding assay
Dual specificity mitogen-activated protein kinase kinase 1 (Homo sapiens), sequence (Q02750 whole entry): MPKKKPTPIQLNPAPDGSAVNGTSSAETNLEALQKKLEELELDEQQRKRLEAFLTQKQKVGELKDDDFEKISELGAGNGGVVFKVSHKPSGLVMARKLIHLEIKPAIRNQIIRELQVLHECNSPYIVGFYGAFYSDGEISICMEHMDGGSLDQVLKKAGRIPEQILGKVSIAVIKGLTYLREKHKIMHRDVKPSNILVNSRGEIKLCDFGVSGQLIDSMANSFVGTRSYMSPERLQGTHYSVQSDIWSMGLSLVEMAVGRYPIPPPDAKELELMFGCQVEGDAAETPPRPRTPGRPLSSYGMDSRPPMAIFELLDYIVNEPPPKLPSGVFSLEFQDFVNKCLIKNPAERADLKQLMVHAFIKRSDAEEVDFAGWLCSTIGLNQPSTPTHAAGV

[5] = biological target: Ribosomal protein S6 kinase alpha-1 (Homo sapiens) (UniProt Q15418); test: Inhibition of RSK1 (unknown origin) assessed as remaining enzyme activity at 10 uM by radioactive [33P]-ATP filter binding assay
[6] = biological target: Dual specificity mitogen-activated protein kinase kinase 6 (Homo sapiens) (UniProt P52564); test: Inhibition of MKK6 (unknown origin) assessed as remaining enzyme activity at 10 uM by radioactive [33P]-ATP filter binding assay
[7] = biological target: Serine/threonine-protein kinase tousled-like 1 (Homo sapiens) (UniProt Q9UKI8); test: Inhibition of TLK1 (unknown origin) assessed as remaining enzyme activity at 10 uM by radioactive [33P]-ATP filter binding assay
Serine/threonine-protein kinase tousled-like 1 (Homo sapiens), sequence (Q9UKI8 whole entry): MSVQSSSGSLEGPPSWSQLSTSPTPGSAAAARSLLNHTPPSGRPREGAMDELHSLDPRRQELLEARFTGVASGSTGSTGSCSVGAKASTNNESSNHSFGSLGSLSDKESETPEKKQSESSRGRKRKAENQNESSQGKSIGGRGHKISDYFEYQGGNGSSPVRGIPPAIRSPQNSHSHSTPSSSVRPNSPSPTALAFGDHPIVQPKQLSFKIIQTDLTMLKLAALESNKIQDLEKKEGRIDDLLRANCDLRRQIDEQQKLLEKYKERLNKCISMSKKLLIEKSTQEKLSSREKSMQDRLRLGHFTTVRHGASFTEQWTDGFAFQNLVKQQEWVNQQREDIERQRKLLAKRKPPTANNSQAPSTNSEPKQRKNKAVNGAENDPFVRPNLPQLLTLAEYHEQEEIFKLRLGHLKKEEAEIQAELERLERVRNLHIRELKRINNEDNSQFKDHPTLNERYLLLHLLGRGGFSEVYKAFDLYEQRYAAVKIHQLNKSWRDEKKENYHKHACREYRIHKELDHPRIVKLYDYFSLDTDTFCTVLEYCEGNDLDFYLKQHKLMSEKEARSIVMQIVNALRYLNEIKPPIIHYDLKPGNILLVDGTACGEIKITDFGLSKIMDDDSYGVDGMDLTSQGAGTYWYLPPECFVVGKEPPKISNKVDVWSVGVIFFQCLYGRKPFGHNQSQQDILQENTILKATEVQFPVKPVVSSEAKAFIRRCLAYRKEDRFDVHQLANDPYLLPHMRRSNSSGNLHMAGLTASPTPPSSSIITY

Huh-7 [8] = test: Induction of autophagy in human HuH7 cells assessed as increase in LC3-2 formation at cytotoxic IC50 level after 72 hrs by Western blotting method; assay type: functional, cell-based
[9] = biological target: MAP kinase-activated protein kinase 3 (Homo sapiens) (UniProt Q16644); test: Inhibition of MAPKAPK3 (unknown origin) assessed as remaining enzyme activity at 10 uM by radioactive [33P]-ATP filter binding assay
MAP kinase-activated protein kinase 3 (Homo sapiens), sequence (Q16644 whole entry, looked up): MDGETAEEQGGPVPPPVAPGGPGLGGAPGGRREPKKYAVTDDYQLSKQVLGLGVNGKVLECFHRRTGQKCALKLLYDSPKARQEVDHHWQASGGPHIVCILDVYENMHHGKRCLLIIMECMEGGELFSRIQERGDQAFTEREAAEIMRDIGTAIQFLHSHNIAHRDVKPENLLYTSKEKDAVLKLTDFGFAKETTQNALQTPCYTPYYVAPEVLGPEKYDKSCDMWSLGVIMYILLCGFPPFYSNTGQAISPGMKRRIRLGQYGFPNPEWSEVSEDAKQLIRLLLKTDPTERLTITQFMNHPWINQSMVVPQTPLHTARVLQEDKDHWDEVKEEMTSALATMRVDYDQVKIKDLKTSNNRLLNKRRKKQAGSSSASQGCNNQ

[10] = biological target: Mitogen-activated protein kinase 10 (Homo sapiens) (UniProt P53779); test: Inhibition of JNK3 (unknown origin) assessed as remaining enzyme activity at 10 uM by radioactive [33P]-ATP filter binding assay
Mitogen-activated protein kinase 10 (Homo sapiens), sequence (P53779 whole entry): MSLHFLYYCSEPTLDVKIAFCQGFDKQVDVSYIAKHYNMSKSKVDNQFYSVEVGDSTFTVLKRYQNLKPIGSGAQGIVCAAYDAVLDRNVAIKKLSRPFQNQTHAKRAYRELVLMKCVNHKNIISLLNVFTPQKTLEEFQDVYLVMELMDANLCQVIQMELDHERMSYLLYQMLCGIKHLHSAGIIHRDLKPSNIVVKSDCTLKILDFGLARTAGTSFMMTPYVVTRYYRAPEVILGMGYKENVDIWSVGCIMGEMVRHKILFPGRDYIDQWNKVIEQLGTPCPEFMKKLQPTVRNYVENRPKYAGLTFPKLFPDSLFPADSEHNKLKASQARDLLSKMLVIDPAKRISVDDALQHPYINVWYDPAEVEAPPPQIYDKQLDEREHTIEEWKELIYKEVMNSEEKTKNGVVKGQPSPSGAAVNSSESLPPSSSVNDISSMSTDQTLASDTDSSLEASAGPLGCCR

[11] = biological target: Dual specificity tyrosine-phosphorylation-regulated kinase 3 (Homo sapiens) (UniProt O43781); test: Inhibition of DYRK3 (unknown origin) assessed as remaining enzyme activity at 10 uM by radioactive [33P]-ATP filter binding assay; procedure, shortened: as §1
Dual specificity tyrosine-phosphorylation-regulated kinase 3 (Homo sapiens), sequence (O43781 whole entry): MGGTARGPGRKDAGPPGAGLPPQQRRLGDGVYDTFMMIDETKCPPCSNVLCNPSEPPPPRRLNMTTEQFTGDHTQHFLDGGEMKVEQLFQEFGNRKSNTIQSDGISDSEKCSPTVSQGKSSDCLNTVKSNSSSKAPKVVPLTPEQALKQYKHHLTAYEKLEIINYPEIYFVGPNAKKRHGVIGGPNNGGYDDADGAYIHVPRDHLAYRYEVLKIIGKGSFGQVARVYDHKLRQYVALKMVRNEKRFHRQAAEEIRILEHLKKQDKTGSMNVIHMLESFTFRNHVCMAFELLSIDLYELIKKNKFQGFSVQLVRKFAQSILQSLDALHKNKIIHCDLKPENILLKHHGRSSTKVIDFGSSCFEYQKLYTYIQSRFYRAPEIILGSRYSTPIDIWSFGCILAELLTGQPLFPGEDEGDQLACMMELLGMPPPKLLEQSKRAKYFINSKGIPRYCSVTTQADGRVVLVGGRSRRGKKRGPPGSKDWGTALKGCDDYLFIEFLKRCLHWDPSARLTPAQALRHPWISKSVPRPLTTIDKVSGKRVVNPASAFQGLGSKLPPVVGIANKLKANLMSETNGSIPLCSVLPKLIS

[12] = Induction of cell cycle arrest in human HuH7 cells assessed as accumulation at G0/G1 phase at cytotoxic IC50 level after 48 hrs by propidium iodide staining based FACS method; assay type: functional, Huh-7
Procedure, shortened: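 Huh7 cells were seeded at 150,000–300,000 per 100-mm dish and left 24 h. […] Cells were stained with a propidium iodide-containing cell cycle reagent, and subG1, G0/G1, S and G2/M fractions were scored by flow cytometry.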

[13] = biological target: Homeodomain-interacting protein kinase 3 (Homo sapiens) (UniProt Q9H422); test: Inhibition of HIPK3 (unknown origin) assessed as remaining enzyme activity at 10 uM by radioactive [33P]-ATP filter binding assay
[14] = biological target: Serine/threonine-protein kinase SIK2 (Homo sapiens) (UniProt Q9H0K1); test: Inhibition of SIK2 (unknown origin) assessed as remaining enzyme activity at 10 uM by radioactive [33P]-ATP filter binding assay
[15] = biological target: Serine/threonine-protein kinase pim-3 (Homo sapiens) (UniProt Q86V86); test: Inhibition of PIM3 (unknown origin) assessed as remaining enzyme activity at 10 uM by radioactive [33P]-ATP filter binding assay
[16] = biological target: Serine/threonine-protein kinase Nek2 (Homo sapiens) (UniProt P51955); test: Inhibition of NEK2A (unknown origin) assessed as remaining enzyme activity at 10 uM by radioactive [33P]-ATP filter binding assay
[17] = biological target: MAP/microtubule affinity-regulating kinase 4 (Homo sapiens) (UniProt Q96L34); test: Inhibition of MARK4 (unknown origin) assessed as remaining enzyme activity at 10 uM by radioactive [33P]-ATP filter binding assay
[18] = biological target: Serine/threonine-protein kinase 26 (Homo sapiens) (UniProt Q9P289); test: Inhibition of MST4 (unknown origin) assessed as remaining enzyme activity at 10 uM by radioactive [33P]-ATP filter binding assay
Serine/threonine-protein kinase 26 (Homo sapiens), sequence (Q9P289 2-416 limits assumed): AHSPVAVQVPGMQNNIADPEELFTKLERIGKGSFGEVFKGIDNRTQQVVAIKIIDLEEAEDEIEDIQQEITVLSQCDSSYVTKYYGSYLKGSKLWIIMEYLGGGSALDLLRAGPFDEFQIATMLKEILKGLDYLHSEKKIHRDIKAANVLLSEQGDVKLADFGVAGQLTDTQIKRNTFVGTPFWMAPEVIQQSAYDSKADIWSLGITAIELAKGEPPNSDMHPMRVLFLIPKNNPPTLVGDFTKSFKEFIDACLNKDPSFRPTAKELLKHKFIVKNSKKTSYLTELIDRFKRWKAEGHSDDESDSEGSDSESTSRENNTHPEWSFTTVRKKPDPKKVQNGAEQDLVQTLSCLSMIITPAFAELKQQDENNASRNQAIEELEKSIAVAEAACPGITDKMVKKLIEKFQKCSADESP

[19] = biological target: Dual specificity mitogen-activated protein kinase kinase 2 (Homo sapiens) (UniProt P36507); test: Inhibition of MKK2 (unknown origin) assessed as remaining enzyme activity at 10 uM by radioactive [33P]-ATP filter binding assay
[20] = biological target: Serine/threonine-protein kinase MARK1 (Homo sapiens) (UniProt Q9P0L2); test: Inhibition of MARK1 (unknown origin) assessed as remaining enzyme activity at 10 uM by radioactive [33P]-ATP filter binding assay
[21] = biological target: Ephrin type-B receptor 4 (Homo sapiens) (UniProt P54760); test: Inhibition of EPHB4 (unknown origin) assessed as remaining enzyme activity at 10 uM by radioactive [33P]-ATP filter binding assay; procedure, shortened: as §1
Ephrin type-B receptor 4 (Homo sapiens), sequence (P54760 whole entry): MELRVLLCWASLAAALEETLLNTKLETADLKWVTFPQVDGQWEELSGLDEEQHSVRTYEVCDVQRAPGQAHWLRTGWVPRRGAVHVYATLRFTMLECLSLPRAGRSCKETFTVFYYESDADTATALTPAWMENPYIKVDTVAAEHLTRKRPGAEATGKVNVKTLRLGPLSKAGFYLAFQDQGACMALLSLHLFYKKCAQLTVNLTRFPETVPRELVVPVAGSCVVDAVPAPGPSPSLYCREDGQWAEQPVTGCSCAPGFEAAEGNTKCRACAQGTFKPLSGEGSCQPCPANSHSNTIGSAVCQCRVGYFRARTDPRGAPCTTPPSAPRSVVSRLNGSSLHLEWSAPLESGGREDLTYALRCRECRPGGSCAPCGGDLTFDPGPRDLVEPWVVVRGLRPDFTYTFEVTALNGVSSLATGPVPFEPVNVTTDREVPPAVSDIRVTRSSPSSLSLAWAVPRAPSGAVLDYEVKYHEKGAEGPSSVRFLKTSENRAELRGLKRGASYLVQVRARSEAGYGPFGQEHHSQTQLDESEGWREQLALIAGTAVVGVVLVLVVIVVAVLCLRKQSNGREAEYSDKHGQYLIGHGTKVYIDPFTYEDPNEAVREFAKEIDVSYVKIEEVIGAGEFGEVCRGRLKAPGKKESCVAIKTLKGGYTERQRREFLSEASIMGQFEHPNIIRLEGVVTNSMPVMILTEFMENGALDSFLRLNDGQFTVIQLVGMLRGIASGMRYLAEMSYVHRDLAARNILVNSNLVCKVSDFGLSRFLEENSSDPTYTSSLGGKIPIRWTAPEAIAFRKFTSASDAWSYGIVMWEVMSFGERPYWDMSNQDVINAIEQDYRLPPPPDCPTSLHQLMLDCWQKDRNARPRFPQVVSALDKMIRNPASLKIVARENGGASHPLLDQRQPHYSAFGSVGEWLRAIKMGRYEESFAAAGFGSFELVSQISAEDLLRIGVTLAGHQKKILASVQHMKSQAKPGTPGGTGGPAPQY

[22] = biological target: Dual specificity tyrosine-phosphorylation-regulated kinase 1A (Homo sapiens) (UniProt Q13627); test: Inhibition of DYRK1A (unknown origin) assessed as remaining enzyme activity at 10 uM by radioactive [33P]-ATP filter binding assay; procedure, shortened: as §1
[23] = biological target: Serine/threonine-protein kinase PAK 6 (Homo sapiens) (UniProt Q9NQU5); test: Inhibition of PAK6 (unknown origin) assessed as remaining enzyme activity at 10 uM by radioactive [33P]-ATP filter binding assay
[24] = biological target: CDK9/cyclin T1 (Homo sapiens) (UniProt O60563+P50750); test: Inhibition of CDK9/Cyclin-T1 (unknown origin) assessed as remaining enzyme activity at 10 uM by radioactive [33P]-ATP filter binding assay; assay type: protein-complex assay; procedure, shortened: as §1
Huh-7 [25] = test: Induction of cell death in human HuH7 cells assessed as nuclear condensation at cytotoxic IC50 level after 72 hrs by Hoechst 33258 staining based […]; assay type: functional
Procedure, shortened: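 Cells were washed in cold PBS, fixed 10 min in cold methanol and stained with Hoechst 33258 at 3 µg/mL for 5 min in the dark. Nuclear condensation and fragmentation were examined by fluorescence microscopy at 40×.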

[26] = biological target: TGF-beta receptor type-1 (Homo sapiens) (UniProt P36897); test: Inhibition of TGFBR1 (unknown origin) assessed as remaining enzyme activity at 10 uM by radioactive [33P]-ATP filter binding assay
TGF-beta receptor type-1 (Homo sapiens), sequence (P36897 whole entry): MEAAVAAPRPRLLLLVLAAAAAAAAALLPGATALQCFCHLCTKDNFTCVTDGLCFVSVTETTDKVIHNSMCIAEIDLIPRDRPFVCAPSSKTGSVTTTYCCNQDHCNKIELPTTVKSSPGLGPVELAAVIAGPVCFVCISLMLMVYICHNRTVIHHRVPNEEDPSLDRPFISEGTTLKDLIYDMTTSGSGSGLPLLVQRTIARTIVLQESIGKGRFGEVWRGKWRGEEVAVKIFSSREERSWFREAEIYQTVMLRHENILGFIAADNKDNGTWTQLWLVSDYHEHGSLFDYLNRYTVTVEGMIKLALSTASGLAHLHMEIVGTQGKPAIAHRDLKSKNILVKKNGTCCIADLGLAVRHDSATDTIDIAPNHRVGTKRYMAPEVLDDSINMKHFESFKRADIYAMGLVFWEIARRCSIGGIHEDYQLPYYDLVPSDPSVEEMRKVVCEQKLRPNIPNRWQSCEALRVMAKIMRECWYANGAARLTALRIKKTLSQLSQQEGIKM

[27] = biological target: Mitogen-activated protein kinase 7 (Homo sapiens) (UniProt Q13164); test: Inhibition of ERK5 (unknown origin) assessed as remaining enzyme activity at 10 uM by radioactive [33P]-ATP filter binding assay; procedure, shortened: as §1
[28] = biological target: Aurora kinase A (Homo sapiens) (UniProt O14965); test: Inhibition of Aurora A (unknown origin) assessed as remaining enzyme activity at 10 uM by radioactive [33P]-ATP filter binding assay; procedure, shortened: as §1
Aurora kinase A (Homo sapiens), sequence (O14965 whole entry): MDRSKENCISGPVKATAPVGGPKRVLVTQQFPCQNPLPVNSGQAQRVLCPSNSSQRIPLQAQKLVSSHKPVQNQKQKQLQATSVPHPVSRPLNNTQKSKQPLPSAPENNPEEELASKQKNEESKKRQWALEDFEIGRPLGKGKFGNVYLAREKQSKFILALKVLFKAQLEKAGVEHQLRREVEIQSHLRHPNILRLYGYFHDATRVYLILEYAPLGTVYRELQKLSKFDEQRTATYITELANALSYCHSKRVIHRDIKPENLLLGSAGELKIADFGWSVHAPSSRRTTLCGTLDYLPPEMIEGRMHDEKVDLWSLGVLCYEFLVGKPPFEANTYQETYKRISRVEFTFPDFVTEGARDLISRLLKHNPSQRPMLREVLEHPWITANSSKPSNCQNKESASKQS

Activity [1]: 85%
Activity [2]: 103%
Activity [3]: 99%
Activity [4]: 95%
Activity [5]: 108%
Activity [6]: 99%
Activity [7]: 114%
Activity [9]: 94%
Activity [10]: 95%
Activity [11]: 86%
Activity [13]: 100%
Activity [14]: 106%
Activity [15]: 113%
Activity [16]: 90%
Activity [17]: 76%
Activity [18]: 110%
Activity [19]: 94%
Activity [20]: 99%
Activity [21]: 125%
Activity [22]: 68%
Activity [23]: 104%
Activity [24]: 113%
Activity [26]: 108%
Activity [27]: 74%
Activity [28]: 120%
Compound: Cc1ccc(-c2cc(C(=O)Nc3ccnc(Cl)c3)nn2-c2ccc3ccccc3n2)cc1
Activity (Huh-7 [8]): inactive
Activity [12]: 40.1%
Activity (Huh-7 [25]): Active
